Source: PubChem
Hits are enriched below; roughly 2.4% of the tested compounds scored in any of these assays.
Yeast life ext: extends the lifespan of yeast; S. cerevisiae growth with nicotinamide, OD615; deaD strain in restrictive glucose medium; inhibition of the nicotinamide effect, % at 10 µM; 130,000 compounds, 0.68% hits; AID 775;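 active = inhibition above a set limit, placed 3 SD over the median of all compounds, cut at about 26% in these data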
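Assay system: DeaD-strain S. cerevisiae. Medium: CSMM-D glucose medium, restrictive. Reagent: nicotinamide, 1.5 mM, co-present with compound. Compound: 10 µM single point, 0.25% DMSO. Schedule: culture preincubation 4 h, compound exposure 48 h, both 30 °C. Detection: absorbance at 615 nm.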
Arbovirus anti: arbovirus infection inhibition. arbovirus infection cell-based antiviral screen. inhibition, % at 10 µM. 200,000 compounds, 0.37% hits. AID 1251; in the data active = inhibition above about 30%
Yeast growth inh: reduces growth of yeast BB579 in restrictive medium. inhibition, % at 10 µM. AID 804. 140,000 compounds, 0.51% hits. S. cerevisiae BB579 growth, OD615, 48 h;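 active = inhibition above a set limit, 3 SD over the mean compound inhibition, cut at about 44% in these data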
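Assay system – yeast BB579 (DeaD) · Dosing – single compound dose of 10 µM, 0.25% DMSO final · Detection – OD615 turbidity measurement · Buffer or medium – CSMM-D restrictive synthetic medium containing dextrose (glucose) · Benchmarks – positive control amphotericin B 10 µg/mL · Incubation – 48 h exposure, 30 °C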
HMGR II inh: inhibitors of class II HMG-CoA reductase from Enterococcus faecalis; purified E. faecalis HMGR, NADPH absorbance 340 nm kinetic; inhibition, % at 10 µM; 190,000 compounds, 0.41% hits;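 active = inhibition above a set limit, the median over all tested compounds plus 3 SD, cut at about 9.5% in these data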;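 note: enzyme runs in reverse so mevalonate oxidation gives rising NADPH absorbance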
Measles CPE: protection of cells from measles virus. protection (pct of control), % at 4 µM. 140,000 compounds, 1.5% hits. Measles virus-infected cells, CPE protection, absorbance; in the data active = protection mostly above about 24%, no sharp cut-off; inactive = mostly below about 26%
Rad51 HR inh: blocks human Rad51 in homologous recombination; Q06609; hRad51 DNA strand exchange, fluorescence dequenching; inhibition, % at 10 µM; 200,000 compounds, 0.085% hits; AID 1385;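 active = inhibition above 40% at the single screening dose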
Target sequence (Q06609 whole entry, looked up): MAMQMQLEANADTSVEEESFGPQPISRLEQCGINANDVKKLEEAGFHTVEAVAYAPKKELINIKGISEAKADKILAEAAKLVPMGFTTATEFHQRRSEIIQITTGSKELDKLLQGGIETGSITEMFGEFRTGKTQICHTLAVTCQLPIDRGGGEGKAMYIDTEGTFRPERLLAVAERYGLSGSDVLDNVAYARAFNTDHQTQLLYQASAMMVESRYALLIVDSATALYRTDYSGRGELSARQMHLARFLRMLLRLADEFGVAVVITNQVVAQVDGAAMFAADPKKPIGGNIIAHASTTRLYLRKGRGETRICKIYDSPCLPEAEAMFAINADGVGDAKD
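Material: Human Rad51 nucleoprotein filaments preassembled on unlabelled ssDNA | Also added: Labelled 47-mer dsDNA for strand exchange | Dosing: Single dose, 10 µM final compound | Schedule: 30-min compound preincubation and 15-min exchange, both room temperature | Technique: Fluorescence dequenching at 485/520 nm | Measure: Percent inhibition relative to plate controls and blanks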
Numbers stand for hits; – = inactive; · = no result shown.

SMILES | Yeast life ext | Arbovirus anti | Yeast growth inh | HMGR II inh | Measles CPE | Rad51 HR inh
CCCn1c(SCC(=O)Nc2nc(C)c(C(=O)OC)s2)nnc1C(C)C | – | – | – | – | 31 | –
O=C(O)CC1SC(N/N=C/c2ccc(Br)cc2)NC1=O (configuration not stated) | · | – | · | – | · | –
O=C(/C=C\c1cccs1)c1c(O)ccc2ccc(=O)oc12 | 27 | – | – | – | – | ·
O=C(CCNC(=O)c1ccco1)Nc1ccccc1N1CCOCC1 | · | – | · | – | · | –
O=C(Nc1ccccc1)C1=C[C@H](c2ccc3c(c2)OCO3)C[C@H](OCc2ccc(CO)cc2)O1 | · | – | · | – | · | ·
COc1ccc(-n2cc(CNC3CCC(O)CC3)c(-c3cccc(F)c3)n2)cc1 (configuration not stated) | · | – | · | – | · | ·
COc1ccc2oc(=O)c(/C(C)=N/NC(=O)c3ccncc3)cc2c1 | – | – | – | – | – | –
CCOC(=O)c1nn(-c2ccc(C)cc2)cc1C(=O)c1ccccc1 | – | – | – | – | – | –
O=C(Cc1ccccc1)NCc1ccccn1 | · | – | · | – | · | –
Cc1cccc(OCC(=O)Nc2cccc(C(=O)Nc3ccccc3C(=O)O)c2)c1 | – | 55 | – | – | – | ·
Cc1ccc(NCc2ccccc2OCc2ccccc2F)cc1 | – | – | – | – | – | –
O=C(CNS(=O)(=O)c1ccccc1)Nc1ccc(C(F)(F)F)cc1 | – | – | – | – | – | –
Cc1cc(NC(=O)CSc2nncc(=O)n2N)no1 | · | – | · | – | · | ·
CC(c1ccccc1)N1CCn2c(nc3cc(NC(=O)c4cccs4)ccc32)C1 (configuration not stated) | 55.5 | – | – | – | – | –
COCCN1CSC(=S)N(Cc2ccco2)C1 | – | – | 60 | – | – | –
CNC(=S)N/N=C(\C)c1ccc(N2CCOCC2)cc1 | – | – | 70 | – | – | –
Cc1c(NC(=O)CSc2nnc3c4ccccc4n(CCc4ccccc4)c3n2)c(=O)n(-c2ccccc2)n1C | – | – | – | – | 36.6 | –
C#CCOCCOCCOCCNc1nc(N2CCN(C(=O)[C@H](C)n3cc(CCCN=C(N)N)nn3)CC2)nc(N2CCN(C(=O)[C@H](CCCCN)n3cc(CCCC)nn3)CC2)n1 | – | – | – | 10.2 | – | ·
Cc1cccc(NC(=O)CCCn2c(=S)[nH]c3ccccc3c2=O)c1 | · | – | · | – | · | –
Cc1ccc(-c2cc(-c3cccc(F)c3)n[nH]2)c(O)c1 | – | – | – | – | – | –
Cc1ccc(C(=O)Nc2cc3ccccc3oc2=O)cc1 | · | – | · | – | · | –
Cc1ccc(N2C(=O)N(CC(=O)Nc3ccc(C)c(C)c3[N+](=O)[O-])C(=O)C2C)cc1 (configuration not stated) | · | – | · | – | · | –
O=C(COc1ccccc1Br)NCc1ccccn1 | – | – | – | – | 63 | –
CCOC(=O)CCS(=O)(=O)c1nc(-c2ccccc2)cc(C(F)(F)F)n1 | 67.2 | – | – | – | – | –
Nc1oc2ccc(F)cc2c(=O)c1C=O | 27 | – | – | – | – | –
SMILES | Yeast life ext | Arbovirus anti | Yeast growth inh | HMGR II inh | Measles CPE | Rad51 HR inh
O=C(CN(C(=O)CCC(=O)Nc1nccs1)C1CCCC1)NCc1ccc2c(c1)OCO2 | · | – | · | – | · | –
Cc1ccc(S(=O)(=O)Nc2c(C)nc3nc[nH]n3c2=O)c(C)c1 | · | – | · | – | · | –
COC(=O)c1sc(NC(=O)CSc2nncs2)c(C(=O)OC)c1C | – | – | – | – | 31 | –
Cc1nc(NC(=O)c2cccc(-c3cc4ccccc4oc3=O)c2)ccc1Br | – | – | – | – | – | –
CC1CC(CC(C)C(=O)NC(=S)Nc2ccc(S(N)(=O)=O)cc2)C(=O)O1 (configuration not stated) | · | – | · | – | · | –
Oc1ccc(-c2n[nH]c(=S)n2-c2ccc3c(c2)OCCO3)c(O)c1 | – | 33.1 | – | – | 59.7 | –
O=C1CCCC/C1=N\Nc1ccc(C2CCCCC2)cc1 | · | · | · | · | · | –
COc1ccc(S(=O)(=O)NCCc2nnc3ccc(SCc4cccnc4)nn23)cc1 | · | – | · | – | · | ·
Cc1cc(N)n(Cc2cccs2)n1 | · | – | · | – | · | –
Cc1cc(C(=O)NC(C)Cc2ccccc2)cc(C)c1[N+](=O)[O-] (configuration not stated) | · | – | · | – | · | –
NC(=O)c1ccsc1NC(=O)CSc1nnc(Nc2ccccc2)s1 | · | – | · | – | · | –
Cc1nnc(SCC(=O)c2ccc(Cl)cc2)s1 | · | – | · | – | · | 41
Cc1cc([N+](=O)[O-])ccc1-c1ccc(C2Nc3ccccc3C(=O)N2O)o1 (configuration not stated) | – | – | 50.2 | – | – | –
CCOc1cc(/C=N\NC(=O)OC)ccc1OC(=O)c1ccco1 | · | – | · | – | · | –
CN(CC(=O)NCCc1ccccc1)S(=O)(=O)c1ccccc1 | · | – | · | 14 | · | –
Fc1ccccc1N1CCN(CCCNc2ccc3nncn3n2)CC1 | 27 | – | – | – | – | –
Clc1ccc(SCCn2ccnc2)cc1 | – | – | – | – | – | –
Nc1ccc2oc(-c3ccccc3Cl)cc(=O)c2c1O | – | – | – | – | – | –
CCCCN(C)CCCNC(=O)CCn1nc(-c2ccccc2)ccc1=O | – | – | – | – | – | ·
Oc1ccc(/C=N/NC(=S)Nc2cccnc2)c(O)c1O | · | · | · | · | · | –
CCCCNC(=O)CCn1nc(-c2ccccc2)ccc1=O | – | – | – | – | 49.5 | ·
COc1ccc(OC)c(C2=NOC(C(=O)N3CCCc4ccccc43)C2)c1 (configuration not stated) | – | – | – | – | 52 | –
CCN1C(=O)/C(=C\C=C\c2ccccc2[N+](=O)[O-])SC1=S | · | – | · | 18 | · | –
COc1ccc(N2CCN(C(=O)c3cn(C4CCCC4)c(=O)c4c3c3ccccc3n4C)CC2)cc1 | – | – | – | – | – | ·
CC(C)(C)OC(=O)[C@H]1[C@H](c2ccc([N+](=O)[O-])cc2)C2(C(=O)c3ccccc3C2=O)C2c3ccccc3C=NN21 (some centres not stated) | 42.9 | – | – | – | – | –
SMILES | Yeast life ext | Arbovirus anti | Yeast growth inh | HMGR II inh | Measles CPE | Rad51 HR inh
c1ccc(-c2nc(N3CCN(c4ccccc4)CC3)nc(-n3ccnc3)n2)cc1 | – | – | – | – | 38 | –
COc1ccc(N/N=C(\C#N)C(N)=O)cc1 | – | – | 58 | – | – | –
Oc1ccc(NCc2ccccc2OCc2ccccc2F)cc1 | 27 | – | – | – | – | –
C=CCn1c(=O)c2ccccc2n2c(SCc3cc(=O)n4ccsc4n3)nnc12 | – | – | – | – | 66.4 | ·
Cc1ccc(C(=O)NN2C(=O)C3C4C=CC(C5CC45)C3C2=O)cc1 (configuration not stated) | · | – | · | 11 | · | –
CN(C(=O)CSc1nnc(-c2ccncc2)n1-c1ccccc1)C1CCS(=O)(=O)C1 (configuration not stated) | · | · | · | · | · | 48
O=C1c2cccc3c(Cl)ccc(c23)C(=O)N1O | – | – | 82 | – | – | –
CC(=O)/C(C#N)=C1\NC(=O)C(Cc2cc(Cl)ccc2Cl)S1 (configuration not stated) | · | · | · | · | · | –
COc1ccc(-c2cc(C(=O)N3CCN(c4ncccn4)CC3)c3ccccc3n2)c(OC)c1 | – | – | 59 | – | – | –
